Measured values from ChEMBL document CHEMBL3526035, “Role of the intestinal peptide transporter PEPT1 in oseltamivir absorption: in vitro and in vivo studies” (Drug Metab Dispos, 2012).

How the values were obtained:
[1] = AUC(0 to 6 hrs) in adult fasted Sprague-Dawley rat at 30 mg/kg, po administered as 125 mM aqueous Gly-Sar solution by HPLC-tandem mass spectrometry; assay type: ADME, organism-based; set-up: time < 6 hr, dose 30 mg/kg, route oral; settings: plasma
Method in brief: (§1)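 Adult male Sprague-Dawley rats (243-283 g), jugular-cannulated, fasted from 6 h before dosing through the 6-h study. Given 30 mg/kg orally (free base) at 10 ml/kg, n=3/group. Blood sampled at 0.25-6 h into K2EDTA with dichlorvos esterase inhibitor. Plasma assayed by LC-MS/MS (0.1-500 μg/l). Noncompartmental analysis: linear-trapezoid AUC; infinity extrapolation via log-linear terminal λz.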

[2] = Tmax in adult fasted Sprague-Dawley rat at 30 mg/kg, po administered as solution in bovine milk by HPLC-tandem mass spectrometry; assay type: ADME, organism-based; set-up: dose 30 mg/kg, route oral; settings: in vivo
Method in brief: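 Male Sprague-Dawley rats (7–8 weeks, 243–283 g) had jugular-vein cannulas and 3 days' recovery. Fasting ran from 6 h predose through the 6 h study. Three rats per vehicle received 30 mg/kg oral (10 ml/kg). Blood was sampled 0.25–6 h into K2EDTA tubes with dichlorvos. Plasma was assayed by HPLC-MS/MS (0.1–500 µg/l). Tmax was read graphically (noncompartmental).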

[3] = Drug uptake in CHOK1 cells by HPLC coupled with radiodetection analysis in presence of KH and Hanks' balanced salt solution; assay type: ADME, cell-based, Cricetulus griseus; settings: chinese hamster, cho-k1
[4] = Terminal half life in healthy human at 150 mg, po administered as single dose by HPLC-tandem mass spectrometry under fasting conditions; assay type: ADME, organism-based; settings: in vivo, read-out: beta t1/2 (converted)
Method in brief: (§2)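 Open-label crossover food-effect study in 18 healthy volunteers (9 male, 9 female, mean age 26). Each received a single 150 mg oral dose of the marketed formulation, once fasting from midnight and once after a high-fat, high-calorie breakfast, separated by a 7–10 day washout. Plasma and urine were collected over 0–72 h and assayed by HPLC-MS/MS for oseltamivir and carboxylate.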

[5] = Terminal half life in healthy human at 150 mg, po administered as single dose by HPLC-tandem mass spectrometry under fed conditions; assay type: ADME, organism-based; settings: in vivo, read-out: beta t1/2 (converted); method in brief: as §2
[6] = AUC(0 to 6 hrs) in adult fasted Sprague-Dawley rat at 30 mg/kg, po administered as solution in bovine milk by HPLC-tandem mass spectrometry; assay type: ADME, organism-based; set-up: time < 6 hr, dose 30 mg/kg, route oral; settings: in vivo; method in brief: as §1
[7] = Apparent oral clearance in healthy human at 150 mg, po administered as single dose by HPLC-tandem mass spectrometry under fasting conditions; assay type: ADME, organism-based; settings: in vivo
Method in brief: (§3)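 Open-label crossover in 18 healthy volunteers (9 male, 9 female, mean age 26). Each received marketed oseltamivir 150 mg orally, once fasted from midnight and once after a high-fat, high-calorie breakfast, with a 7-10 day washout. Plasma and urine collected over 0-72 h and analysed by HPLC-MS/MS. AUC and Cmax compared after log transformation.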

[8] = Cmax in adult fasted Sprague-Dawley rat at 30 mg/kg, po administered as solution in bovine milk by HPLC-tandem mass spectrometry; assay type: ADME, organism-based; set-up: dose 30 mg/kg, route oral; settings: in vivo
Method in brief: (§4)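 Adult cannulated Sprague-Dawley rats, fasted (from 6 h predose) or fed, dosed orally at 30 mg/kg (10 ml/kg), 3 per group. Serial jugular plasma with dichlorvos stabilisation, measured by LC-MS/MS. Cmax read graphically from the concentration-time profile.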

[9] = AUC(0 to infinity) in healthy human at 150 mg, po administered as single dose by HPLC-tandem mass spectrometry under fasting conditions; assay type: ADME, organism-based; set-up: dose 150 mg, route oral, time infinity; settings: plasma; method in brief: as §3
[10] = Tmax in juvenile fasted Sprague-Dawley rat at 30 mg/kg, po administered as water solution by HPLC-tandem mass spectrometry; assay type: ADME, organism-based; set-up: dose 30 mg/kg, route oral; settings: in vivo
Method in brief: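 Seven-day-old Sprague-Dawley pups, males and females, 15 per group, were gavaged with 30 mg/kg (10 ml/kg). Breast-fed pups stayed with their dams; fasted pups were removed from 8 h predose through 5 h. Cardiac blood was drawn under isoflurane at 0.25, 0.5, 1, 2 and 5 h (composite, n=3/time point), with dichlorvos added. Plasma was analyzed by HPLC-MS/MS and Tmax read graphically.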

[11] = Renal clearance in healthy human at 150 mg, po administered as single dose by HPLC-tandem mass spectrometry under fasting conditions; assay type: ADME, organism-based, Kidney; settings: in vivo; method in brief: as §2
[12] = Cmax in healthy human at 150 mg, po administered as single dose by HPLC-tandem mass spectrometry under fasting conditions; assay type: ADME, organism-based; set-up: dose 150 mg, route oral; settings: in vivo; method in brief: as §3
[13] = AUC(0 to 6 hrs) in adult fasted Sprague-Dawley rat at 30 mg/kg, po administered as water solution by HPLC-tandem mass spectrometry; assay type: ADME, organism-based; set-up: time < 6 hr, dose 30 mg/kg, route oral; settings: plasma; method in brief: as §1
[14] = AUC(0 to 5 hrs) in juvenile breast-fed Sprague-Dawley rat at 30 mg/kg, po administered as water solution by HPLC-tandem mass spectrometry; assay type: ADME, organism-based; set-up: time < 5 hr, dose 30 mg/kg, route oral; settings: plasma
Method in brief: (§5)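 7-day-old Sprague-Dawley pups (9.7-18.9 g, both sexes), 15 per group. Given 30 mg/kg by oral gavage (10 ml/kg); breast-fed pups stayed with dams, fasted pups were removed 8 h before dosing. Blood taken by cardiac puncture under isoflurane at 0.25, 0.5, 1, 2 and 5 h, n=3 per time point (composite design). Dichlorvos-treated plasma assayed by LC-MS/MS; AUC0-5h by noncompartmental analysis.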

[15] = Cmax in juvenile fasted Sprague-Dawley rat at 30 mg/kg, po administered as water solution by HPLC-tandem mass spectrometry; assay type: ADME, organism-based; set-up: dose 30 mg/kg, route oral; settings: in vivo; method in brief: as §5
[16] = Renal clearance in healthy human at 150 mg, po administered as single dose by HPLC-tandem mass spectrometry under fed conditions; assay type: ADME, organism-based, Kidney; settings: in vivo; method in brief: as §2
[17] = Drug excretion in healthy human urine assessed as unchanged drug level at 150 mg, po administered as single dose by HPLC-tandem mass spectrometry under fasting conditions; assay type: ADME, organism-based; settings: read-out: Drug excretion; method in brief: as §3
[18] = Cmax in adult fed Sprague-Dawley rat at 30 mg/kg, po administered as solution in bovine milk by HPLC-tandem mass spectrometry; assay type: ADME, organism-based; set-up: dose 30 mg/kg, route oral; settings: in vivo; method in brief: as §4
[19] = Tmax in healthy human at 150 mg, po administered as single dose by HPLC-tandem mass spectrometry under fed conditions; assay type: ADME, organism-based; settings: in vivo; method in brief: as §2
[20] = Drug uptake in CHOK1 cells at pH 5 by HPLC coupled with radiodetection analysis; assay type: ADME, cell-based, Cricetulus griseus; settings: chinese hamster, cho-k1, pH 5
[21] = AUC(0 to 5 hrs) in juvenile fasted Sprague-Dawley rat at 30 mg/kg, po administered as solution in bovine milk by HPLC-tandem mass spectrometry; assay type: ADME, organism-based; set-up: time < 5 hr, dose 30 mg/kg, route oral; settings: in vivo; method in brief: as §5
[22] = AUC(0 to 6 hrs) in adult fed Sprague-Dawley rat at 30 mg/kg, po administered as water solution by HPLC-tandem mass spectrometry; assay type: ADME, organism-based; set-up: time < 6 hr, dose 30 mg/kg, route oral; settings: plasma
Method in brief: (§6)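 Sprague-Dawley males, 7-8 weeks, 243-283 g, jugular-cannulated, 3 days' recovery; fed (chow ad libitum). Single oral dose of 30 mg/kg (free base) at 10 ml/kg; 3 rats/group. Jugular blood taken at 0.25-24 h into K2EDTA with dichlorvos, kept on ice. Plasma analysed by validated LC-MS/MS (0.1-500 μg/l). Noncompartmental analysis; AUC by linear trapezoid, AUC0-∞ extrapolated using λz.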

[23] = Cmax in adult fed Sprague-Dawley rat at 30 mg/kg, po administered as water solution by HPLC-tandem mass spectrometry; assay type: ADME, organism-based; set-up: dose 30 mg/kg, route oral; settings: in vivo; method in brief: as §4
[24] = Drug uptake in CHOK1 cells expressing human PEPT1 at 5 to 100 uM after 10 mins by HPLC coupled with radiodetection analysis; assay type: ADME, cell-based, Cricetulus griseus; settings: chinese hamster, cho-k1, 10 min
[25] = AUC(0 to 6 hrs) in adult fed Sprague-Dawley rat at 30 mg/kg, po administered as 125 mM aqueous Gly-Sar solution by HPLC-tandem mass spectrometry; assay type: ADME, organism-based; set-up: time < 6 hr, dose 30 mg/kg, route oral; settings: plasma; method in brief: as §6

| SMILES | AUC(0-t) at 6 h [1] [ng·h/mL] | Tmax [2] [h] | Drug uptake [3] | half-life [4] [min] | half-life [5] [min] | AUC(0-t) at 6 h [6] [ng·h/mL] | CL/F [7] [mL/min] | Cmax [8] [ng/mL] | AUC(0-inf) [9] [ng·h/mL] | Tmax [10] [h] | CL renal [11] [mL/min] | Cmax [12] [ng/mL] | AUC(0-t) at 6 h [13] [ng·h/mL] | AUC(0-t) at 5 h [14] [ng·h/mL] | Cmax [15] [ng/mL] | CL renal [16] [mL/min] | dose excreted [17] [%] | Cmax [18] [ng/mL] | Tmax [19] [h] | Drug uptake [20] | other results |
| --- | --- | --- | --- | --- | --- | --- | --- | --- | --- | --- | --- | --- | --- | --- | --- | --- | --- | --- | --- | --- | --- |
| CCC(CC)O[C@@H]1C=C(C(=O)O)C[C@H](N)[C@H]1NC(C)=O [OSELTAMIVIR CARBOXYLATE] | 8350 | 1.92 | Active | 412 | 492 | 5810 | 371 | 1630 | 6220 | 2 | 223 | 551 | 5910 | 5070 | 3100 | 218 | 58.5 | 1310 | 5.42 | Active | AUC(0-t) at 5 h [21]: 9260 ng·h/mL; AUC(0-t) at 6 h [22]: 3540 ng·h/mL; Cmax [23]: 1110 ng/mL; Drug uptake [24]: Active; AUC(0-t) at 6 h [25]: 2960 ng·h/mL |
| CCOC(=O)C1=C[C@@H](OC(CC)CC)[C@H](NC(C)=O)[C@@H](N)C1 [OSELTAMIVIR] | 3780 | 0.5 | Active | 96.6 | 129 | 3010 | 13000 | 1630 | 244 | 0.5 | 340 | 124 | 2680 | 20300 | 10500 | 385 | 3.09 | 1430 | 2.06 | Active | AUC(0-t) at 5 h [21]: 26900 ng·h/mL; AUC(0-t) at 6 h [22]: 2200 ng·h/mL; Cmax [23]: 1270 ng/mL; Drug uptake [24]: Active; AUC(0-t) at 6 h [25]: 2280 ng·h/mL |
